The source made the active and inactive calls. The calls are words filed in the database; no cut-off is given here.
Experiments:
[1] = molecular target: T1, Metabotropic glutamate receptor 5 (Homo sapiens, UniProt P41594); assay: Antagonist activity at human mGluR5 expressed in HEK293 cells assessed as inhibition of L-glutamate-induced calcium mobilization at 1 uM by FDSS6000 assay; type: functional, cell-based
Method in brief: (§1)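 HEK cells stably expressing mGluR5, grown in DMEM with 10% FBS, penicillin, streptomycin and puromycin (10 µg/mL) at 37 °C, 5% CO₂. Cells seeded at 40,000/well, incubated 18 h, then loaded with Calcium-5 dye. In the FDSS6000 fluorescence assay, receptor activated with L-glutamate in HBSS in the presence of various concentrations of test compound. Read-out is inhibition of the Ca²⁺ signal.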
Target sequence in this assay (P41594 21-1212 limits assumed): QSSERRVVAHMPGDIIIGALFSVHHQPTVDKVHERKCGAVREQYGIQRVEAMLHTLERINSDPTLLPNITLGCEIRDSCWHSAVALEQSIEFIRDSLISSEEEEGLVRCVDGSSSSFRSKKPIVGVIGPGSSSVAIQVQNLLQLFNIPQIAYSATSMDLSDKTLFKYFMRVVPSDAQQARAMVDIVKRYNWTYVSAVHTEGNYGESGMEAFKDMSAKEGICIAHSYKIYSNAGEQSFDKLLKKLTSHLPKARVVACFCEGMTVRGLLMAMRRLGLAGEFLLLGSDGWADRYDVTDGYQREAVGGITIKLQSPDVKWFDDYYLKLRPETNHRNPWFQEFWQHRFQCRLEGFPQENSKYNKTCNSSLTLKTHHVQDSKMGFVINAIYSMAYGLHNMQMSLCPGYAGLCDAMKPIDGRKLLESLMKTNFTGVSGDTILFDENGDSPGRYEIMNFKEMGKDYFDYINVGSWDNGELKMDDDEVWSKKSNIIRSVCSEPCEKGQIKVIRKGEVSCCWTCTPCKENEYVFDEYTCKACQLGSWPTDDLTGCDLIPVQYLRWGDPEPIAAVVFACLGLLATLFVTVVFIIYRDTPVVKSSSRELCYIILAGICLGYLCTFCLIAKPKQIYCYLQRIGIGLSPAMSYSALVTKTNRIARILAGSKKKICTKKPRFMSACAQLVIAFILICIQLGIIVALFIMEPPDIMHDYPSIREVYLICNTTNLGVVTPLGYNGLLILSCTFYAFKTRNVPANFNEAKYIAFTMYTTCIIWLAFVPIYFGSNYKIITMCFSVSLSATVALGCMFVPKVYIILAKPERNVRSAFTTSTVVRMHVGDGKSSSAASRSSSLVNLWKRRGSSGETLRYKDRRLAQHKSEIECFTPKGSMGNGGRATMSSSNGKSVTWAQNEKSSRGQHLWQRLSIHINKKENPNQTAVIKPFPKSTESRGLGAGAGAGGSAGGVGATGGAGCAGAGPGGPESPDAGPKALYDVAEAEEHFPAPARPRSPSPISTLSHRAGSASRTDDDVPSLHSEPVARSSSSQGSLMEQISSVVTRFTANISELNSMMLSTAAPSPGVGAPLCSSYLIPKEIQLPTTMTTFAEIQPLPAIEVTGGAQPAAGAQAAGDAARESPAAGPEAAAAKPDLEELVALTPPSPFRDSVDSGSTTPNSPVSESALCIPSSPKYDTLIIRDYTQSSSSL

[2] = molecular target: T1, Metabotropic glutamate receptor 5; assay: Antagonist activity at human mGluR5 expressed in HEK293 cells assessed as inhibition of L-glutamate-induced calcium mobilization at 10 uM by FDSS6000 assay; type: functional, cell-based; method in brief: as §1
Target sequence in this assay (P41594 21-1212 limits assumed): as above

CYP3A4 = CYP3A4 (Homo sapiens, UniProt P08684); assay: Inhibition of CYP3A4 (unknown origin) assessed as residual activity at 10 uM; type: ADME; details: read-out: Activity
CYP3A4, sequence (P08684 whole entry): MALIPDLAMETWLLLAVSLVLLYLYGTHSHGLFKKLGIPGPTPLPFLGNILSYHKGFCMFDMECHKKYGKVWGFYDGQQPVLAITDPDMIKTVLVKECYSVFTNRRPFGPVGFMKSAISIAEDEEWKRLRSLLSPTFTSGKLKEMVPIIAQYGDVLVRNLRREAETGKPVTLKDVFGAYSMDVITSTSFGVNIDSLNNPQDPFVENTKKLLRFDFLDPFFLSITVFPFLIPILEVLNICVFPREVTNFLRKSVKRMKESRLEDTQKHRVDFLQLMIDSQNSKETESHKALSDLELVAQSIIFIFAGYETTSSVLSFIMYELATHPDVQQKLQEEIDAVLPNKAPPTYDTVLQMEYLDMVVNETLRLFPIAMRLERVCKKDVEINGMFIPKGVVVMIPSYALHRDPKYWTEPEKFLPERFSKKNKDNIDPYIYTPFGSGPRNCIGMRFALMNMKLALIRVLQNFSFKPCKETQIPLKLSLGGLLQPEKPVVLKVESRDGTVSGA
Method in brief: (§2)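 CYP2D6, CYP2C9 and CYP3A4 each tested with compound at 10 µM; read-out is percent enzyme activity remaining.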

CYP2C9 = CYP2C9 (Homo sapiens, UniProt P11712); assay: Inhibition of CYP2C9 (unknown origin) assessed as residual activity at 10 uM; type: ADME; details: read-out: Activity; method in brief: as §2
CYP2C9, sequence (P11712 whole entry): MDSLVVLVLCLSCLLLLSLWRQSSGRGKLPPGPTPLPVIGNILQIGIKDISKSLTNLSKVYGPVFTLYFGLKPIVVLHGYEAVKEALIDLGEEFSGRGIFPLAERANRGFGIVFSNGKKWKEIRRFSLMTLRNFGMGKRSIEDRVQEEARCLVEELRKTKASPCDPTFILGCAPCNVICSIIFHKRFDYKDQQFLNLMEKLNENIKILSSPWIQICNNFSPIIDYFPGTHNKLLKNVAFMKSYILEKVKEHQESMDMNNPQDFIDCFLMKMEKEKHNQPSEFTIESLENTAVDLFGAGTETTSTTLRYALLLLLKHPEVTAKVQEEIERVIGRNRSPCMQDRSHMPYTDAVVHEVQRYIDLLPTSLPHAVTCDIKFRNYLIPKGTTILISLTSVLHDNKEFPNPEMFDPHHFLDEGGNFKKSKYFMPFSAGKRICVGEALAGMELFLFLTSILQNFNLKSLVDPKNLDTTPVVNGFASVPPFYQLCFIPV

CYP2D6 = CYP2D6 (Homo sapiens, UniProt P10635); assay: Inhibition of CYP2D6 (unknown origin) assessed as residual activity at 10 uM; type: ADME; details: read-out: Activity; method in brief: as §2
CYP2D6, sequence (P10635 whole entry): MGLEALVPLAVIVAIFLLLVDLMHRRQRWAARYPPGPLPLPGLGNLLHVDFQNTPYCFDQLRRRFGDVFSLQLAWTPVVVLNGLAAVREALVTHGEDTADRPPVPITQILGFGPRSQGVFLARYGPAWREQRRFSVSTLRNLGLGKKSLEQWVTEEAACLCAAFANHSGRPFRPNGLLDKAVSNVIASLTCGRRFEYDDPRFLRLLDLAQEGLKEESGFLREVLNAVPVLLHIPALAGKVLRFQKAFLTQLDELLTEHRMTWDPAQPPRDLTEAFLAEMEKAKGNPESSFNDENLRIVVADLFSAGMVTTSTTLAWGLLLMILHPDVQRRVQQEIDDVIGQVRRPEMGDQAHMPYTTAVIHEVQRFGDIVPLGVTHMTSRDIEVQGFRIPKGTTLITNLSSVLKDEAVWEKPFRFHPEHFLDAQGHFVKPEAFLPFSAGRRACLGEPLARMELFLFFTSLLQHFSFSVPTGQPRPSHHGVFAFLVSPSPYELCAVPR

[3] = Metabolic stability in human liver microsomes assessed as compound remaining at 1 uM after 30 mins; type: ADME, Microsome; details: read-out: Stability
Method in brief: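 Compound at 1 µM incubated with human liver microsomes for 30 min; read-out is percent of parent remaining.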

Rattus norvegicus [4] = assay: Antiallodynic activity in rat spinal nerve ligation model of neuropathic pain assessed as reduction of cold allodynia at 100 mg/kg, po after 3 hrs; type: functional, organism-based; design: dose 100 mg/kg
Method in brief: (§3)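 Rat SNL model: tight ligation of L5 spinal nerve distal to DRG. Mechanical and cold allodynia were tested 1 day before and 14 days after surgery, then given orally, and retested at 1, 3 and 5 h. Mechanical allodynia used the wire-mesh-floor method, cold allodynia was scored as %MPE. Gabapentin was the reference (n = 4), test n = 5. Paired t-test versus pre-dose.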

Rattus norvegicus [5] = assay: Antiallodynic activity in rat spinal nerve ligation model of neuropathic pain assessed as reduction of mechanical allodynia at 100 mg/kg, po after 5 hrs; type: functional, organism-based; design: dose 100 mg/kg; method in brief: as §3
[6] = Oral bioavailability in rat at 10 mg/kg; type: ADME, organism-based; details: in vivo
Method in brief: (§4)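 Rat plasma pharmacokinetics after a 10 mg/kg dose, intravenous (n = 4) or oral (n = 3); mean parameters reported.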

[7] = Half life in rat at 10 mg/kg, po; type: ADME, organism-based; design: dose 10 mg/kg, route oral; details: in vivo; method in brief: as §4
[8] = Tmax in rat at 10 mg/kg, po; type: ADME, organism-based; design: dose 10 mg/kg, route oral; details: in vivo
Method in brief: (§5)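 Rat plasma pharmacokinetics after a single oral dose of 10 mg/kg. The group size was n = 3 rats, and the reported values are group means.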

[9] = Cmax in rat at 10 mg/kg, po; type: ADME, organism-based; design: dose 10 mg/kg, route oral; details: in vivo; method in brief: as §5
[10] = Apparent volume of distribution at steady state in rat at 10 mg/kg, iv; type: ADME, organism-based; design: dose 10 mg/kg, route intravenous; details: in vivo, read-out: Vdss(app); method in brief: as §4
[11] = Clearance in rat at 10 mg/kg, iv; type: ADME, organism-based; design: dose 10 mg/kg, route intravenous; details: in vivo; method in brief: as §4
[12] = Half life in rat at 10 mg/kg, iv; type: ADME, organism-based; design: dose 10 mg/kg, route intravenous; details: in vivo; method in brief: as §4
[13] = molecular target: T1, Metabotropic glutamate receptor 5; assay: Antagonist activity at human mGluR5 expressed in HEK293 cells assessed as inhibition of L-glutamate-induced calcium mobilization by FDSS6000 assay
Target sequence in this assay (P41594 whole entry): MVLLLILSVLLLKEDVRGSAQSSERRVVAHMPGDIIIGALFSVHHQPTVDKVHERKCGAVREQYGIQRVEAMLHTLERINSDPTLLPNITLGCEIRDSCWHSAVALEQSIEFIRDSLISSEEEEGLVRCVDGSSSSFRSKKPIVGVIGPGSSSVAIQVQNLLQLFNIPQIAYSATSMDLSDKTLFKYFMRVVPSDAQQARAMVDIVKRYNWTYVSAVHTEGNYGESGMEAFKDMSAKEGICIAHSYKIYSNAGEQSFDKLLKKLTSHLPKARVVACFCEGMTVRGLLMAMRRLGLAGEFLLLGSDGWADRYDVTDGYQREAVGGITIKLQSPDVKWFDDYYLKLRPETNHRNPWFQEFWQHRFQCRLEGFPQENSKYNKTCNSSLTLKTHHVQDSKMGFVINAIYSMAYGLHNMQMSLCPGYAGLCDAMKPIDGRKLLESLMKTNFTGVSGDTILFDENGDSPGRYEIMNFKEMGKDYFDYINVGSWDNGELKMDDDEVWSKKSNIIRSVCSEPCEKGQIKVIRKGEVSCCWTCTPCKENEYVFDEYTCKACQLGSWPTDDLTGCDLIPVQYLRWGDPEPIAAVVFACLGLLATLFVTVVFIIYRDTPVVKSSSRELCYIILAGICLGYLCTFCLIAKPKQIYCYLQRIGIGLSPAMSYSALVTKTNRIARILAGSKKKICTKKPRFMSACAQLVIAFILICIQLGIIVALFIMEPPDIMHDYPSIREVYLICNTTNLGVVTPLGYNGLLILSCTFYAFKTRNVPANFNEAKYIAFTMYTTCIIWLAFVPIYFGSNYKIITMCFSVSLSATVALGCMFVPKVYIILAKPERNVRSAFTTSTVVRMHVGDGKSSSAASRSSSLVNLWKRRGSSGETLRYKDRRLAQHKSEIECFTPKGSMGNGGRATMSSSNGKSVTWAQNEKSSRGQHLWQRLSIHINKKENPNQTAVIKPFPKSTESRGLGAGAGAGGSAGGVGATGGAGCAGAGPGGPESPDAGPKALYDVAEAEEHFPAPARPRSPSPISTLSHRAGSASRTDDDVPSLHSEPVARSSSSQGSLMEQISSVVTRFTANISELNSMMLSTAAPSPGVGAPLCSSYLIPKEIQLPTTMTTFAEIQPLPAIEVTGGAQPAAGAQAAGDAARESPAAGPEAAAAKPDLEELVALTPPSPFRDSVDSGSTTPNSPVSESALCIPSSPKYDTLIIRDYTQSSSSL

[14] = molecular target: Voltage-gated inwardly rectifying potassium channel KCNH2 (Homo sapiens, UniProt Q12809)
Voltage-gated inwardly rectifying potassium channel KCNH2, sequence (Q12809 whole entry): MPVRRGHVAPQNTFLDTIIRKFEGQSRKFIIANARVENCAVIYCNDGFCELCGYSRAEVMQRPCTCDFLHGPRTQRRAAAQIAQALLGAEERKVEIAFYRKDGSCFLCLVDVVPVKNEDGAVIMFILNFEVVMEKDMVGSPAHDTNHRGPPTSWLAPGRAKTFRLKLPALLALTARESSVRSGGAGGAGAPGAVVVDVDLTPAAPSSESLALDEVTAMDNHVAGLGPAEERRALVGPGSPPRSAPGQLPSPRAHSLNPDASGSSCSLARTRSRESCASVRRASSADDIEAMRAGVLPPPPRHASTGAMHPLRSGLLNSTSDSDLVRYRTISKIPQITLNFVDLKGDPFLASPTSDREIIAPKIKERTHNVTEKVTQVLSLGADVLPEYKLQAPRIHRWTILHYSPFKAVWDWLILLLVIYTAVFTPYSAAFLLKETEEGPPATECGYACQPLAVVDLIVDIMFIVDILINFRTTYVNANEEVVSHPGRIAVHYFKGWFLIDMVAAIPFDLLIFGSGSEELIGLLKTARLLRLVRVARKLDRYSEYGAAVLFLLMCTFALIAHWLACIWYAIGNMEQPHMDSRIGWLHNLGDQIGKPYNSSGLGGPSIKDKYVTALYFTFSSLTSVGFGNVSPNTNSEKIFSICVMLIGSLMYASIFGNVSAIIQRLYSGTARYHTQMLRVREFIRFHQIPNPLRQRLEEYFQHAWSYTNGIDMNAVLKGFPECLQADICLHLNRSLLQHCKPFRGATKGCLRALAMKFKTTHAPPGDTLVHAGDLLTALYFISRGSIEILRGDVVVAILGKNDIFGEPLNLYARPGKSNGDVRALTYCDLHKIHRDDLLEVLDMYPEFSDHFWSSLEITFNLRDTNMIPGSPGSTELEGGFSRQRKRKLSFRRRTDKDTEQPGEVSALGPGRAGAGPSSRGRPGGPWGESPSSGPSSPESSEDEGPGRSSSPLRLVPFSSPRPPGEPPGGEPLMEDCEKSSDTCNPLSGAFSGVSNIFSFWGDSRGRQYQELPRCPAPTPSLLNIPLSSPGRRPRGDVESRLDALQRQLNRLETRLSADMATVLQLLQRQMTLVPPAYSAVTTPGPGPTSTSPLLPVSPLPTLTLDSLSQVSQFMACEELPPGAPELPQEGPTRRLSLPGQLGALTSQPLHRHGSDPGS

| Compound | inhibition [1] | inhibition [2] | other results |
| --- | --- | --- | --- |
| C(#Cc1ccc2ccccc2n1)c1cccnc1 | 43.9% | 65.8% | – |
| C(#Cc1ccc2ccccc2n1)c1cncnc1 | 13.6% | 22.4% | – |
| Brc1cccc2nc(C#Cc3ccccc3)ccc12 | 21.1% | 20.7% | – |
| Clc1cccc2nc(C#Cc3ccccn3)ccc12 | 31% | 64.3% | – |
| FC(F)(F)c1ccnc(C#Cc2ccc3ccccc3n2)c1 | 23.3% | 58% | – |
| N#Cc1cccc(C#Cc2ccc3ccccc3n2)n1 | 33% | 64.8% | – |
| C(#Cc1ncccn1)c1ccc2ccccc2n1 | 17.1% | 28.6% | – |
| COc1cccc2nc(C#Cc3ccccc3)ccc12 | 63.6% | 68% | activity at 10 µM (CYP3A4): 50%; activity at 10 µM (CYP2C9): 55%; activity at 10 µM (CYP2D6): > 99%; remaining at 0.5 h, 1 µM [3]: < 1% |
| Clc1cccc2nc(C#Cc3ccccc3)ccc12 | 11.7% | 8.02% | – |
| Brc1cccc2nc(C#Cc3cccnc3)ccc12 | 22% | 40.1% | – |
| Fc1cnc(C#Cc2ccc3ccccc3n2)nc1 | 16% | 15.6% | – |
| COc1cccc2nc(C#Cc3cccnc3)ccc12 | 67.7% | 67.7% | remaining at 0.5 h, 1 µM [3]: < 1% |
| Cc1ccc(C#Cc2ccc3ccccc3n2)nc1 | 29% | 66.3% | – |
| FC(F)(F)c1ccnc(C#Cc2ccc3ccccc3n2)n1 | 17.3% | 15.9% | – |
| COc1cccc(C#Cc2ccc3ccccc3n2)n1 | 16.6% | 48.6% | – |
| Fc1cccc(C#Cc2ccc3ccccc3n2)n1 | 29.6% | 46.9% | – |
| CC(C)(C)C(=O)Oc1cccc2nc(C#Cc3cccnc3)ccc12 | 10.6% | 28.5% | – |
| N#Cc1ccnc(C#Cc2ccc3ccccc3n2)c1 | 35.2% | 76.1% | – |

| Compound | inhibition [1] | inhibition [2] | other results |
| --- | --- | --- | --- |
| FC(F)(F)c1ccc(C#Cc2ccc3ccccc3n2)nc1 | 13% | 50.7% | – |
| C(#Cc1ccc2ccccc2n1)c1ccccn1 | 58.8% | 76.7% | Activity (Rattus norvegicus [4]): Active; Activity (Rattus norvegicus [5]): Active; bioavailability [6]: 15.9%; half-life [7]: 58.2 min; Tmax [8]: 10 min; Cmax [9]: 430 ng/mL; Vd [10]: 1.27 L/kg; clearance [11]: 84.9 mL/min/kg; half-life [12]: 48.5 min; activity at 10 µM (CYP3A4): 77%; activity at 10 µM (CYP2C9): > 99%; activity at 10 µM (CYP2D6): 98%; remaining at 0.5 h, 1 µM [3]: 88% |
| Oc1cccc2nc(C#Cc3cccnc3)ccc12 | 25.2% | 17.6% | – |
| Brc1cccc2nc(C#Cc3ccccn3)ccc12 | 56.7% | 77.5% | activity at 10 µM (CYP3A4): 56%; activity at 10 µM (CYP2C9): 52%; activity at 10 µM (CYP2D6): 78%; remaining at 0.5 h, 1 µM [3]: 98%; IC50 [13]: 0.75 µM; IC50 [14]: 22.7 µM |
| NCC1(CC(=O)O)CCCCC1 | – | – | Activity (Rattus norvegicus [4]): Active; Activity (Rattus norvegicus [5]): Active |
| Fc1ccc(C#Cc2ccc3ccccc3n2)nc1 | 33.9% | 63.3% | – |
| Oc1cccc2nc(C#Cc3ccccn3)ccc12 | 17.4% | 22.1% | – |
| Oc1cccc2nc(C#Cc3ccccc3)ccc12 | 18% | 24.3% | – |
| CC(C)(C)C(=O)Oc1cccc2nc(C#Cc3ccccc3)ccc12 | 24% | 23.8% | – |
| FC(F)(F)c1cccnc1C#Cc1ccc2ccccc2n1 | 9.49% | 16.4% | – |
| Clc1cccc2nc(C#Cc3cccnc3)ccc12 | 11.2% | 28.4% | – |
| FC(F)(F)c1cccc(C#Cc2ccc3ccccc3n2)n1 | 15.8% | 28.7% | – |
| C(#Cc1ccc2ccccc2n1)c1ccccc1 | 35.9% | 67.7% | – |
| Fc1cccnc1C#Cc1ccc2ccccc2n1 | 31.3% | 55.2% | – |
| Cc1ccnc(C#Cc2ccc3ccccc3n2)c1 | 21.9% | 66.5% | – |
| CC(C)(C)C(=O)Oc1cccc2nc(C#Cc3ccccn3)ccc12 | 17.1% | 62.4% | – |
| CCOc1cccc2nc(C#Cc3cccnc3)ccc12 | 47.2% | 66.6% | – |
| Cc1cccnc1C#Cc1ccc2ccccc2n1 | 18.9% | 40.1% | – |
